Assay results collected from several papers.
Lines come from different studies, so protocols differ.
Target: MAP kinase-activated protein kinase 5 (MAPKAPK5, Homo sapiens, UniProt Q8IW41)
One construct used (Q8IW41 1-473): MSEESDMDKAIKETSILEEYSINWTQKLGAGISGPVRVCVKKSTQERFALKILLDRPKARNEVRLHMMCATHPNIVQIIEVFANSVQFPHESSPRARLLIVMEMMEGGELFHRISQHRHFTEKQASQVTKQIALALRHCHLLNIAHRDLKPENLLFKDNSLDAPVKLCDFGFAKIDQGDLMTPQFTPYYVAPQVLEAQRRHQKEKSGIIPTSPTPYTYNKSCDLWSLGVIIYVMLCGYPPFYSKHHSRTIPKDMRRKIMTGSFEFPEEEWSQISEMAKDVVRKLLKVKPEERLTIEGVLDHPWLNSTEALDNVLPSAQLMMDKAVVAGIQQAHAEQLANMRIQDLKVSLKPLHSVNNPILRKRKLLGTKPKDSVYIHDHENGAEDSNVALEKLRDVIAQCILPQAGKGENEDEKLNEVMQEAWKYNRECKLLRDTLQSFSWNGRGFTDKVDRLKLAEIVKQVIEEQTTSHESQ

The remaining binding of `CSc1cccnc1N1CCN(Cc2nc3ccccc3[nH]2)CC1` is reported as 84% (cell-free assay; competition with immobilised ligand; 1 µM).
The remaining binding of `CN(CCCC(F)(F)F)c1nccc(-c2cnn3ncccc23)n1` is reported as 100% (binding; 1 µM).
For `O=C(c1ccc(Nc2nccc(-c3cc4ccccc4s3)n2)cc1)N1CCC(N2CCCC2)CC1`, the remaining binding was 96% (binding; competition with immobilised ligand; 1 µM).
For `Cn1cc(Cl)c2c(Oc3c(F)cc(Nc4cc(Cl)nc(N)n4)cc3F)ccnc21`, the remaining binding was 100% (cell-free assay; competition with immobilised ligand; 0.1 µM).
`O=C(NCC1CCOCC1)c1n[nH]cc1NC(=O)c1c(F)cccc1F` gave a remaining binding of 72% (binding; competition with immobilised ligand; 1 µM).
`CCN1CCN(Cc2ccc(C(=O)Nc3ccc(C)c(Oc4ccc5c(c4)CC(=O)N5)c3)cc2C(F)(F)F)CC1` gave a remaining binding of 100% (binding; competition with immobilised ligand; 1 µM).
For `C[C@H]1CCN(c2nccc(-c3cnn4ncccc34)n2)C1`, the remaining binding was 69% (binding; 1 µM).
`COc1cnc(Nc2cccc(S(N)(=O)=O)c2)nc1N1CCN(c2ccccc2)C(=O)C1` gave a remaining binding of 100% (binding; competition with immobilised ligand; 1 µM).
The remaining binding of `O=C(NCCCN1CCOCC1)c1ccc(Nc2nccc(-c3cc4ccccc4s3)n2)cc1` is reported as 82% (binding; competition with immobilised ligand; 1 µM).
`C=CC(=O)N1CCC(C(=O)NCC(=O)N2CCN(c3nc(-c4cnc(N)nc4C(F)F)nc(N4CCOCC4)n3)CC2)CC1` has a remaining binding of 92% (binding; competition with immobilised ligand; 1 µM).
`CN(C)c1nccc(-c2cnc3ncccn23)n1` gave a remaining binding of 93% (binding; 1 µM).
With `COc1ncc2cc3ccccc3nc2c1C#N` the remaining binding was 83% (cell-free assay; competition with immobilised ligand; 5 µM).
`CC1CCCN1c1nccc(-c2cnn3ncccc23)n1` (stereo not shown) gave a remaining binding of 100% (binding; 1 µM).
For `CC(=O)Nc1c(C(C)=O)c(=O)n(C)c2nc(-c3ccc(Cl)cc3Cl)c(-c3ccc(Cl)cc3)cc12`, the remaining binding was 100% (cell-free assay; competition with immobilised ligand; 1 µM).
`CNC(=O)[C@@H]1CC[C@@H](n2c(-c3ccc4cnccc4c3)nc3ccc(C(=O)NCc4cccc(C(N)=O)c4)cc32)C1` has a remaining binding of 100% (binding; competition with immobilised ligand; 1 µM).
`CN(C(=O)c1ccccc1)c1cc(N(C)c2ccc3c(c2)CCc2ccc(C(=O)NCCN4CCOCC4)cc2C3=O)ccc1F` gave a remaining binding of 100% (cell-free assay; competition with immobilised ligand; 1 µM).
`FC(F)(F)Oc1cccc(-c2cnc3ccc(-c4ccncc4)nn23)c1` has a remaining binding of 71% (cell-free assay; competition with immobilised ligand; 5 µM).
`c1cnn2ncc(-c3ccnc(N4CCC45COC5)n3)c2c1` gave a remaining binding of 74% (binding; 1 µM).
The remaining binding of `O=S(=O)(NC1CCC(c2cc(F)ccc2F)(S(=O)(=O)c2ccc(Cl)cc2)CC1)C(F)(F)F` (stereo not shown) is reported as 93% (cell-free assay; competition with immobilised ligand; 1 µM).
